The results in this text go back to the RNAGym collection of RNA variant scans (doi:10.1126/science.aae0568).

This sample holds only a part of the variants without activity. Some results are limits rather than exact numbers.

Sequences and labels used below:
B1: tRNA (parent)
chain: GUUCCGUUGGCGUAAUGGUAACGCGUCUCCCUCCUAAGGAGAAGACUGCGGGUUCGAGUCCCGUACGGAACG

The variants in this data set derive from B1. Put plainly: yeast fitness relative to wild type (ratio to wild type); higher = fitter; tRNA-Arg(CCU), competitive growth, 37 C, YPD. The method in brief:
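Gene amplicons from the start population and from each of six end populations were read by 100-nucleotide paired-end sequencing. Those end populations came from pooled Saccharomyces cerevisiae strains carrying tRNA-Arg(CCU) gene variants at the native locus, competed in YPD at 37°C for 24 hours. Fitness relative to wild type was worked out from changes in genotype frequencies. Genotypes needed ≥ 100 starting reads, and estimates < 0.5 were set to 0.5.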
As to GUUCCGUUGGCGUAAUGGUUACGCGUCUCCCUCCUAAGGAGAAGACUGCGGGUUCGAGUCCCGUAAGGAACG [A20U C66A], the yeast fitness turned out to be 0.612.

In the case of GUUCCGUCGGCGUAAUGGUAACGCGUCUCCCUCCUAAGGAGAAGACUGCGGGUUCGAGUCGCGUACGGAACG [U8C C61G], the yeast fitness worked out at 0.678.

For the variant GUUCCGUUGGCGUAAUGGUAACGCGUCUCCCUCCUAAGGAGAAGACUGCGGGUUCAAGUCCCGUACGGCACG [G56A A69C], the yeast fitness amounted to 1.04.

Consider GUUCGGUUCGCGUAAUGGUAACGCGUCUCCCUCCUAAGGAGAGGACUGCGGGUUCGAGUCCCGUACGGAACG [C5G G9C A43G], for which the yeast fitness was determined as 0.667.

Regarding GUUUCGUAGGCGCAAUGGUAACGCGUCUCCCUCCUAAGGAGAAGAAUGCGGGUUCGAGUCUCGUACGGAACG [C4U U8A U13C C46A C61U], the yeast fitness was at most 0.5.

In the case of GUUCCGUUGGCGUAAUGGCAACGCGUCUCCCUCCUAAGGAGAAGCCUCCGGGUUCGAGUCCCGUACGGAACG [U19C A45C G48C], the yeast fitness was found to be 0.57.

As for GUUCCGUUGGCGUAAUGGUAACGCGUCUCCCCCCUAAGGAGGAGACUGCGGGUUCGAGUCCCAUACGGAACG [U32C A42G G63A], the yeast fitness is 0.556.

On to GUUACGUUGGCGUUAUGGUAACGCGUCUCCCUCGUAAGGAGAAGACUGCGGGUUCCAGUCCCGUACGGAACG [C4A A14U C34G G56C], for which the yeast fitness is at most 0.5.

With GUUCCGUUGGCGUGCUGGUAACGCGUCUCCCUCCUACGGAGAAGAAUGCGGGUUCGAGUCCCGUACGGUACG [A14G A15C A37C C46A A69U], the yeast fitness was at most 0.5.

In the case of GUUCCGUUGGCGUAAUGGUCACGCGUCUCACUCCUAAGGAGAAGACUGCGGGUUAGAGUCCCGUACAGAACG [A20C C30A C55A G67A], the yeast fitness was determined as 0.534.

Regarding GUUCCGUUGGCGUAAUGGUAACGCGUGUCCCUCCUAAGGAGAAGACUGCGGGUUCGGGUCCCGUACGGAACG [C27G A57G], the yeast fitness came out at 0.608.

With GUUCCGUUGGCGUAAUGGUAACGUGUCUCCCUCCUCAGGAGAACACUGCGGGUUCGAGUCCAGUACGGAACG [C24U A36C G44C C62A], the yeast fitness turned out to be 0.752.

GUUCCGCUGGCGUAAUGGUAACGCGUCUCCCUCCUAAGGAGAAGACUGCGGGUUCAAGUCCCGUACGGAACG [U7C G56A]: the yeast fitness is 0.977.

As for GUUCCGUUGGCGUGAUGGUAACGCCUCUCCAUCCUAAGGAGAAGACUGCGGGUUCGAGUCCCGUACGGAACG [A14G G25C C31A], the yeast fitness is at most 0.5.

Regarding GUUCCGUUGCCGUAAUGGUAACGCGUAUCCCUCCUAAGGAGAAGACUGCGGGUUCGAGUCUCGUACGGAACG [G10C C27A C61U], the yeast fitness was at most 0.5.

GUUCCAUUGGCGUAAUGGUAAAACGUCUCCCUUGUAAGGAGAAGACUGCGGGUUCGAGUCCCGUACGCAACG [G6A C22A G23A C33U C34G G68C]: the yeast fitness is at most 0.5.

Turning to GUUCCGUUGGCGAAAUGGUAACGCGUCUCCCUCCUAAGGAGAAGACUGCGGGUUCGAGUCCCGUACGGUACG [U13A A69U], the yeast fitness turned out to be 0.984.

Regarding GUUCAGUUGGCGUAAUGGUAACGCGUCUCCCUCUUAAGGAGAAGACUGCGGGUUCGAGUCCCGUACGGAACG [C5A C34U], the yeast fitness was 0.786.

Consider GUUCCGUUGGCGUAAUGGUCACGUGUCUCCCUCCUAAGGAGAAGACUGCGGGUUCGAGUCGCGUACGGAACG [A20C C24U C61G], for which the yeast fitness is at most 0.5.

As for GUUGCGUUGGCGUAAUAGUAACGCGUCUCCCUCCUAAGGAGAAGACUGCGGGUUGGAGUCCCGUACGGAUCG [C4G G17A C55G A70U], the yeast fitness is at most 0.5.

Consider GUUUCGUUGGCGUAAUGGUAACGCGUCUCCCUCCUAAGGAGAAGACUGCGGCUUCGAGUCCCGUACGGAACG [C4U G52C], for which the yeast fitness was found to be 0.726.

Take GUUGCGUUAGCGUAAUGGUAACGCGUCUCCCCUCUAAGGAGAAGACUGCGGGUUCGAGUCCCGUACGGAACG [C4G G9A U32C C33U]: the yeast fitness was at most 0.5.

Consider GUUCCGUUGGUGUAAUGGUAACGCGUUUCCAUCCCAAGGAGAAGACUUCGGGUUGGAGUCCCGUAUGGACCG [C11U C27U C31A U35C G48U C55G C66U A70C], for which the yeast fitness is at most 0.5.

Turning to GUUCCGUUGGCGUAAUGGUAACGCGUCUCCCUCCUAAGGAGAAGACUGCGGGUUCUAAUCCCGUACGGAACG [G56U G58A], the yeast fitness is 0.589.

Take GUUCCGUUGGCGUAAUGGUAACGCGUCUCCCUCAUACGGAGAAGACUGAGGGUUCGAGUCCCGUACGGAACG [C34A A37C C49A]: the yeast fitness is 0.522.

Regarding GUUCCGUUGGCGUAAUGGUAACGCGUCUCCCUCCUAAGGAGAAGACUGCGGGUUCGAGCCUCGUACGGAACG [U59C C61U], the yeast fitness stood at 0.839.

Regarding GUUCCGUUGGCGUAAUGGUAUCGCGUCUCCCUCCUAAGGAGAAGACUGCGGGUUCGAGUCCCGUACGGACCG [A21U A70C], the yeast fitness came to 0.701.

Regarding GUUCCGUUGGCGUAAUGGUAACGCGUCUCUCUCCUAAGGAGAAGACUGCGGGGUCGAGUCCCGUACGGUACG [C30U U53G A69U], the yeast fitness is at most 0.5.

As to GUUCCGUUGGCGUAAAGGUAACGCGUGUCCCUCCUUAGGAGAAGACUGCGGGUUCGAGUCCCGUACGGAACG [U16A C27G A36U], the yeast fitness is at most 0.5.

For GUUCCGUUGACGUAAUGGUAACGCGUCUCCCUCCUAAGGAGAAGACUGCGGGUUCGAGUCCCGAACGGAACG [G10A U64A], the yeast fitness stood at 0.73.

Take GUUCCGUUGGCGUAAUGGUAACGCGUCUUCCUCCUAAGGAGAAGACUGCGGGUUCGAGUCCCGUCCGGCACG [C29U A65C A69C]: the yeast fitness was at most 0.5.

As for GUUCCGUUGGCGUAAUGGUAACGGGUCUCCCUCCUAAGGAGAAGACUGUGGGUUGGAGUCCCGUACGGAACG [C24G C49U C55G], the yeast fitness is at most 0.5.

For the variant GUUCUGUUGGCGUAAUGGUAACGCGUCUCCCUCGCAAGGAGAAGACUGCGGGUUCGAGUCCCGUACGGAACG [C5U C34G U35C], the yeast fitness was 0.533.

For GUUCCGUAGGCGUAAUGGUAACGCGUCUGCCUCCUAAGGGGAAGACUGCGGGUUCGAGUCCCGUACGGAACG [U8A C29G A40G], the yeast fitness is 0.639.

With GUUCCGUUGGCGUAAUGGUAACGUGUCUCCCUCUUAAGGAGAAGACUGCGGGUUCGAGUCCCGUACGGAGCG [C24U C34U A70G], the yeast fitness was 0.592.

On to GUUCCGUUGGCGUAAUGGUAACGCGUCUCCCUCCUAAGGAGCAGCCUACGGGUUCGAGUCCCGUACGGAACG [A42C A45C G48A], for which the yeast fitness was 0.958.

As to GUUCCGUUGGCGUAAUGGUAACGCGUCUCCCUCCUAAGGAGAAGACAGCGGGUUCGAGUCCUGUACGGAACG [U47A C62U], the yeast fitness amounted to 0.842.
